Calls of active or inactive are those of the source. No cut-off for these calls is given here.
What was measured:
[1] = system: RAW264.7; assay: Anti-inflammatory activity in mouse RAW264.7 cells assessed as inhibition of LPS-induced nitric oxide production preincubated for 3 hrs followed by LPS-stimulation and measured after 24 hrs by Griess assay; assay type: functional, cell-based
Procedure, shortened: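 Mouse macrophage RAW264.7 cells (ATCC) grown in DMEM with 10% FBS and penicillin/streptomycin at 37 °C, 5% CO2. Seeded at 5000 cells/well and cultured overnight. Medium replaced with compound-containing medium (0−100 μM) for 3 h, then 1 μg/mL LPS added for 24 h. Supernatant mixed 1:1 with Griess reagent for 10 min at room temperature, absorbance read at 540 nm. Nitrite quantified from a standard curve; IC50 taken from inhibition rates across a concentration gradient.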

[2] = system: RAW264.7; assay: Cytotoxicity against mouse RAW264.7 cells assessed as reduction in cell viability after 24 hrs by CCK8 assay; assay type: cell-based; settings: RAW264.7, 24 h
Procedure, shortened: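 RAW264.7 macrophages cultured in DMEM with 10% FBS and penicillin/streptomycin at 37 °C, 5% CO2. Cells exposed to compound for 24 h. Viability measured by CCK8 kit following the manufacturer's instructions.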

[3] = system: RAW264.7; assay: Cytotoxicity against mouse RAW264.7 cells assessed as reduction in cell viability at 100 uM after 24 hrs by CCK8 assay; assay type: cell-based; settings: raw264.7, 24 h
Procedure, shortened: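 Cells were exposed to compound across 0–100 range for 24 h. Viability was then measured by CCK8 assay on the well supernatant, following kit instructions. Comparison was made with cells given 0 μM compound.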

[4] = system: RAW264.7; assay: Anti-inflammatory activity in mouse RAW264.7 cells assessed as inhibition of LPS-induced IL1beta production preincubated for 3 hrs followed by LPS-stimulation and measured after 24 hrs by ELISA; assay type: functional, cell-based
Procedure, shortened: (§1)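 Cells were pretreated with compound at 2.5, 5 or 10 μM for 3 h, then stimulated with 1 μg/mL LPS for 24 h. IL-1β and IL-6 were quantified in collected supernatants by commercial ELISA kits. Significance was assessed against unstimulated, untreated control.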

[5] = system: RAW264.7; assay: Anti-inflammatory activity in mouse RAW264.7 cells assessed as inhibition of LPS-induced IL-6 production preincubated for 3 hrs followed by LPS-stimulation and measured after 24 hrs by ELISA; assay type: functional, cell-based; procedure, shortened: as §1
[6] = target: T1, NF-kappa-B inhibitor alpha (Mus musculus) (UniProt Q9Z1E3); assay: Inhibition of IkappaBalpha phosphorylation in LPS-stimulated mouse RAW264.7 cells assessed as reduction in iNOS expression preincubated for 3 hrs followed by LPS-stimulation and measured by Western blot analysis; assay type: cell-based
T1 sequence (whole entry): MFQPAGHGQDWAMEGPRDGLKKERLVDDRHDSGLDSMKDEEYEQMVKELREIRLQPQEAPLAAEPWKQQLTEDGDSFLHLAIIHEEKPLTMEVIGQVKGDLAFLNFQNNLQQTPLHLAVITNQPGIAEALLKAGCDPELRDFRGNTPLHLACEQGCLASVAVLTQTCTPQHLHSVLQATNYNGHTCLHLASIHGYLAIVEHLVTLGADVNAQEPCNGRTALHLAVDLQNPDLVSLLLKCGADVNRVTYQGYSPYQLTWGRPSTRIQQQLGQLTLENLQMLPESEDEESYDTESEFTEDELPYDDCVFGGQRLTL
Procedure, shortened: (§2)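 Cells were pretreated with compound for 3 h before LPS addition. Equal protein by BCA went onto 10% SDS-PAGE and nitrocellulose, probed for iNOS, NF-κB, IκBα and p-IκBα with chemiluminescence detection.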

[7] = target: T1, NF-kappa-B inhibitor alpha (Mus musculus); assay: Inhibition of IkappaBalpha phosphorylation in LPS-induced mouse RAW264.7 cells assessed as reduction in NFkappaB expression preincubated for 3 hrs followed by LPS-stimulation and measured by Western blot analysis; assay type: cell-based; procedure, shortened: as §2
[8] = target: T1, NF-kappa-B inhibitor alpha (Mus musculus); assay: Inhibition of LPS-induced IkappaBalpha phosphorylation in mouse RAW264.7 cells at 10 uM preincubated for 3 hrs followed by LPS-stimulation and measured by Western blot analysis; assay type: cell-based; procedure, shortened: as §2
[9] = target: T1, NF-kappa-B inhibitor alpha (Mus musculus); assay: Inhibition of IkappaBalpha phosphorylation in LPS-stimulated mouse RAW264.7 cells assessed as reduction in NF-kappaB p65 nuclear translocation at 5 to 10 uM pretreated for 2 hrs followed by LPS-stimulation measured after 12 hrs by DAPI staining based immunofluorescence assay; assay type: cell-based
Procedure, shortened: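 Cells at 70% confluence were pretreated with DMSO, given 5 or 10 μM compound for 2 h, then activated with 1 μg/mL LPS for 12 h. Cells were fixed in 4% paraformaldehyde, permeabilized with 0.25% Triton X-100 and blocked with 5% BSA. Staining used P65 antibody (1:1000, 4 °C overnight), AlexaFluor488 secondary (1:500, 1 h) and DAPI for nuclei.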

Compound | IC50 [1] | IC50 [2] | also measured
C=C1[C@@H](OC(=O)c2ccccc2)C[C@H]2[C@@H](/C=C(\C)C(=O)[C@@]3(OC(C)=O)C[C@H](C)[C@H](OC(=O)c4ccccc4)[C@@H]3[C@H]1OC(C)=O)C2(C)C | > 100 µM | > 50 µM | 
C=C1CC[C@H]2[C@@H](/C=C(\C)C(=O)[C@@]3(OC(C)=O)C[C@H](C)[C@H](OC(=O)c4ccccc4)[C@@H]3[C@H]1OC(C)=O)C2(C)C | 8.3 µM | > 50 µM | 
CC(=O)OC/C1=C/[C@@H]2[C@@H](O)[C@@H](C)C[C@]2(OC(C)=O)C(=O)/C(C)=C/[C@@H]2[C@H](CC1)C2(C)C | > 50 µM | > 50 µM | 
CC(=O)O[C@]12C[C@H](C)[C@H](OC(=O)/C=C/c3ccccc3)[C@@H]1/C=C(/CO)CC[C@H]1[C@@H](/C=C(\C)C2=O)C1(C)C | 26 µM | > 50 µM | 
C[C@@H]1C[C@H]2[C@@H]3CCC4=CC(=O)C=C[C@]4(C)[C@@]3(F)[C@@H](O)C[C@]2(C)[C@@]1(O)C(=O)CO [DEXAMETHASONE] | 7.9 µM |  | 
C=C1CC[C@H]2[C@@H](/C=C(\C)C(=O)[C@@]3(OC(C)=O)C[C@H](C)[C@H](OC(=O)c4cccnc4)[C@@H]3[C@H]1OC(C)=O)C2(C)C | 100 µM | > 50 µM | 
CCCCCC(=O)O[C@H]1[C@@H](C)C[C@]2(OC(C)=O)C(=O)/C(C)=C/[C@@H]3[C@H](CC/C(CO)=C\[C@@H]12)C3(C)C | 9.3 µM | > 50 µM | 
CC(=O)O[C@@H]1[C@H]2[C@@H](OC(=O)Cc3ccccc3)[C@@H](C)C[C@]2(OC(C)=O)C(=O)/C(C)=C/[C@@H]2[C@H](CC[C@]13CO3)C2(C)C | 9.9 µM | > 50 µM | 
CC(=O)OC/C1=C\C[C@H]2[C@@H](/C=C(\C)C(=O)[C@@]3(O)C[C@H](C)[C@H](OC(=O)c4ccccc4)[C@@H]3[C@H]1OC(C)=O)C2(C)C | > 100 µM | > 50 µM | 
C=C1[C@@H](OC(=O)c2ccccc2)C[C@H]2[C@@H](/C=C(\C)C(=O)[C@@]3(O)C[C@H](C)[C@H](OC(=O)c4ccccc4)[C@@H]3[C@H]1OC(C)=O)C2(C)C | 15.2 µM | > 50 µM | 
C=C1CC[C@H]2[C@@H](/C=C(\C)C(=O)[C@@]3(OC(C)=O)C[C@H](C)[C@H](OC(=O)/C=C/c4ccccc4)[C@@H]3[C@H]1O)C2(C)C | 3 µM | > 50 µM | Activity [3]: Toxic; inhibition [4]: Dose-dependent effect; inhibition [5]: Dose-dependent effect; inhibition [6]: Dose-dependent effect; inhibition [7]: Dose-dependent effect; inhibition [8]: Active; inhibition [9]: Active
C=C1[C@@H](OC(=O)c2cccnc2)C[C@H]2[C@@H](/C=C(\C)C(=O)[C@@]3(OC(C)=O)C[C@H](C)[C@H](OC(=O)c4ccccc4)[C@@H]3[C@H]1OC(C)=O)C2(C)C | 2.6 µM | > 50 µM | 
C=C1[C@H](O)C[C@H]2[C@@H](/C=C(\C)C(=O)[C@@]3(OC(C)=O)C[C@H](C)[C@H](OC(=O)c4ccccc4)[C@@H]3[C@H]1OC(C)=O)C2(C)C | 5 µM | > 50 µM | 
C=C1[C@H](OC(C)=O)C[C@H]2[C@@H](/C=C(\C)C(=O)[C@@]3(OC(C)=O)C[C@H](C)[C@H](OC(=O)c4ccccc4)[C@@H]3[C@H]1O)C2(C)C | 4 µM | > 50 µM | 
CC(=O)O[C@]12C[C@H](C)[C@H](O)[C@@H]1[C@H]1O[C@]1(C)CC[C@H]1[C@H](/C=C(\C)C2=O)C1(C)C | > 100 µM | > 50 µM | 
CC(=O)OC/C1=C/[C@H]2[C@@H](OC(=O)[C@H](O)c3ccccc3)[C@@H](C)C[C@]2(OC(C)=O)C(=O)/C(C)=C/[C@@H]2[C@H](CC1)C2(C)C | > 50 µM | > 50 µM | 
CC(=O)O[C@]12C[C@H](C)[C@H](OC(=O)Cc3ccccc3)[C@@H]1/C=C(/CO)CC[C@H]1[C@@H](/C=C(\C)C2=O)C1(C)C | > 100 µM | > 50 µM | 
